Laboratory results reported in ChEMBL document CHEMBL1129039 (J Med Chem, 1996).
Blank lines part the entries; values can stand above or below the compound they belong to. Active and inactive are the calls of the source. The rule behind the calls is not given here.

How the values were obtained:
[1] = In vitro stability was measured in rat kidney tissue preparation; type: ADME
Outline: (§1)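 Lung or kidney cortical membranes made by differential centrifugation and stored at -20 °C. Dilutions in PBS: porcine kidney 1:10, rat kidney 1:100, porcine lung 1:1. Compound at 1 mM in PBS, 10 μL, incubated with 90 μL diluted membranes for various times. Quenched with ethanol, centrifuged.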

[2] = In vitro stability was measured in porcine kidney tissue preparation; type: ADME, Sus scrofa; details: pig; outline: as §1
[3] = In vitro stability was measured in porcine lung tissue preparation; type: ADME, Sus scrofa; details: pig; outline: as §1
[4] = In vitro stability was measured in human plasma tissue preparation; type: ADME
[5] = molecular target: T1, B2 bradykinin receptor (Rattus norvegicus, UniProt P25023); assay: In vitro Bradykinin receptor B2 antagonist activity by using rat uterus functional assay; type: tissue-based; details: read-out: pA2 (converted)
T1 sequence (P25023 whole entry): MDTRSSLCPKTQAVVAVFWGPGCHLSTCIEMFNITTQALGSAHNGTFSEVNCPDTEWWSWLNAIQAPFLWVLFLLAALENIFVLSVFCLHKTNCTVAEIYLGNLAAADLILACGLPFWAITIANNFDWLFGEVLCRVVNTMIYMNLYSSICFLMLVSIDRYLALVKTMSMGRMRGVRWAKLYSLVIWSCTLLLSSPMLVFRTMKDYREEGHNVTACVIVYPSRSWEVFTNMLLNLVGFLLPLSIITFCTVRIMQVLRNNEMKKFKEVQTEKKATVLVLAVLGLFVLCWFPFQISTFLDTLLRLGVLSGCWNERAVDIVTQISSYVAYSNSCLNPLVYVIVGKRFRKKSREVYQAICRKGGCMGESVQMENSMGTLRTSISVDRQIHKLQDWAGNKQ
Outline: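 Uterine horns from female Sprague-Dawley rats primed with stilbesterol (100 μg/kg) 18 h earlier. Tissue held at 1 g tension in De Jalon's solution, 31 °C, aerated. Potency by Arunlakshana-Schild analysis.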

[6] = molecular target: B1 bradykinin receptor (Oryctolagus cuniculus); assay: In vitro Bradykinin receptor B1 antagonist activity in functional tissue within rabbit aorta
[7] = Binding affinity towards bradykinin receptor using [3H]BK as radioligand in guinea pig ileum; type: tissue-based, Cavia porcellus
Outline: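 Ileal membranes from Duncan-Hartley guinea pigs, 0.2 mg/mL, room temperature in 25 mM TES pH 6.8 with 1,10-phenanthroline, DTT, captopril, bacitracin, thiorphan, 0.1% BSA. […] Filtered on PEI-pretreated GF/B, washed with cold Tris pH 7.5/NaCl/BSA, scintillation counted. Mean ± SD, n = 4.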

[8] = molecular target: T2, B2 bradykinin receptor (Homo sapiens, UniProt P30411); assay: Binding affinity towards Bradykinin receptor B2 in human S34 clone cells; type: cell-based
T2 sequence (P30411 whole entry): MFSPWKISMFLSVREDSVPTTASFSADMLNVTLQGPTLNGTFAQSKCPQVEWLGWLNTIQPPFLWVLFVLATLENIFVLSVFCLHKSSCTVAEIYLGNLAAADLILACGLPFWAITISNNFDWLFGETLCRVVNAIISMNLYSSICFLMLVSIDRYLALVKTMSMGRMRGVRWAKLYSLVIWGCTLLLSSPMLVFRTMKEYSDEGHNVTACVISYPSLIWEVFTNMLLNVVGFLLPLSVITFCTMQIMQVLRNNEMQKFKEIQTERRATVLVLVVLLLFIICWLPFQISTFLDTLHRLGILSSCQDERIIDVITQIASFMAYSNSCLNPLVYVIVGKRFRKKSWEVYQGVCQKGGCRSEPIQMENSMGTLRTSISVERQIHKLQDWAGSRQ

[9] = organism: Rattus norvegicus; assay: Percent recovery was evaluated in rat; type: functional, organism-based
Outline: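 Same rat uterus preparation. […] Its pD2 is compared with the initial control pD2. The difference against concurrent control gives percentage recovery of agonist response.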

[10] = test system: Oryctolagus cuniculus; assay: Selectivity was determined as response after administration (0.1 ug/mg/kg) to that of preantagonist response in rabbit; B2 block only; type: functional, organism-based
[11] = test system: Oryctolagus cuniculus; assay: Effective dose for bradykinin B2 activity after administration (0.1 ug/kg/min) in rabbit; type: functional
[12] = test system: Oryctolagus cuniculus; assay: Effective dose for bradykinin B2 activity after administration (0.01 ug/kg/min) in rabbit; type: functional
[13] = test system: Oryctolagus cuniculus; assay: Percent inhibition after intravenously administration compound at 60 min in rabbit; expressed as percent inhibition; type: functional
[14] = test system: Oryctolagus cuniculus; assay: Effective dose for bradykinin B1 activity after administration (10 ug/kg/min) in rabbit; type: functional
[15] = test system: Oryctolagus cuniculus; assay: Effective dose for bradykinin B2 activity after administration (0.03 ug/kg/min) in rabbit; type: functional
[16] = test system: Oryctolagus cuniculus; assay: Effective dose for bradykinin B1 activity after administration (1 ug/kg/min) in rabbit; type: functional
[17] = test system: Oryctolagus cuniculus; assay: Effective dose for bradykinin B1 activity after administration (3 ug/kg/min) in rabbit; type: functional
[18] = test system: Rattus norvegicus; assay: Percent inhibition after subcutaneously administration compound at 3H in rat; expressed as percent inhibition; type: functional

half-life [1]: > 6 h | half-life [2]: > 6 h | half-life [3]: > 6 h | half-life [4]: > 6 h | Kb [5]: 0.316 nM
SMILES: NC(N)=NCCC[C@@H](N)C(=O)N[C@@H](CCCN=C(N)N)C(=O)N1CCC[C@H]1C(=O)N1C[C@H](O)C[C@H]1C(=O)NCC(=O)N[C@@H](Cc1cccs1)C(=O)N[C@@H](CO)C(=O)N1Cc2ccccc2C[C@@H]1C(=O)N1[C@H](C(=O)N[C@@H](CCCN=C(N)N)C(=O)O)C[C@@H]2CCCC[C@@H]21 [ICATIBANT]

half-life [1]: > 6 h | IC50 [6]: > 10000 nM | half-life [2]: > 6 h | half-life [3]: > 6 h | half-life [4]: > 6 h | Kb [5]: 0.49 nM | Ki [8]: 0.24 nM
SMILES: NC(N)=NCCCC(N)C(=O)NC(CCCN=C(N)N)C(=O)N1CCC[C@H]1C(=O)N1C[C@H](O)C[C@H]1C(=O)NCC(=O)N[C@@H](Cc1cccs1)C(=O)N[C@@H](CO)C(=O)N1Cc2ccccc2C[C@@H]1C(=O)N(CC(=O)NC(CCCN=C(N)N)C(=O)O)C1CCCCC1 (stereo in doubt) [listing 1 of 3 here]
Log Ki [7]: -10.11

SMILES: NC(N)=NCCCC(N)C(=O)NC(CCCN=C(N)N)C(=O)N1CCC[C@H]1C(=O)N1C[C@H](O)C[C@H]1C(=O)NCC(=O)N[C@@H](Cc1cccs1)C(=O)N[C@@H](CO)C(=O)N1Cc2ccccc2C[C@@H]1C(=O)N(CC(=O)NC(CCCN=C(N)N)C(=O)O)C1CCCCC1 (stereo in doubt) [listing 2 of 3 here]
Recovery [9]: 73% | Selectivity [10]: inactive

SMILES: NC(N)=NCCCC(N)C(=O)NC(CCCN=C(N)N)C(=O)N1CCC[C@H]1C(=O)N1C[C@H](O)C[C@H]1C(=O)NCC(=O)N[C@@H](Cc1cccs1)C(=O)N[C@@H](CO)C(=O)N1Cc2ccccc2C[C@@H]1C(=O)N(CC(=O)NC(CCCN=C(N)N)C(=O)O)C1CCCCC1 (stereo in doubt) [listing 3 of 3 here]
ED50 [11]: 0.051 µg/mg/kg | ED50 [12]: 0.051 µg/mg/kg | Inhibition [13]: 100% | ED50 [14]: 2.9 µg/mg/kg | ED50 [15]: 0.051 µg/mg/kg | ED50 [16]: 2.9 µg/mg/kg | ED50 [17]: 2.9 µg/mg/kg | Inhibition [18]: 100%
